Measurements as given in ChEMBL document CHEMBL3352788, “Characterization of selective exosite-binding inhibitors of matrix metalloproteinase 13 that prevent articular cartilage degradation in vitro” (J Med Chem, 2014).

What was measured:
Cytochrome P450 1A2 = target: T1, Cytochrome P450 1A2 (Homo sapiens, UniProt P05177); experiment: (§1) Inhibition of CYP1A2 (unknown origin) using tacrin substrate at 20 uM; assay type: ADME; details: 20 µM
T1 sequence (P05177 whole entry): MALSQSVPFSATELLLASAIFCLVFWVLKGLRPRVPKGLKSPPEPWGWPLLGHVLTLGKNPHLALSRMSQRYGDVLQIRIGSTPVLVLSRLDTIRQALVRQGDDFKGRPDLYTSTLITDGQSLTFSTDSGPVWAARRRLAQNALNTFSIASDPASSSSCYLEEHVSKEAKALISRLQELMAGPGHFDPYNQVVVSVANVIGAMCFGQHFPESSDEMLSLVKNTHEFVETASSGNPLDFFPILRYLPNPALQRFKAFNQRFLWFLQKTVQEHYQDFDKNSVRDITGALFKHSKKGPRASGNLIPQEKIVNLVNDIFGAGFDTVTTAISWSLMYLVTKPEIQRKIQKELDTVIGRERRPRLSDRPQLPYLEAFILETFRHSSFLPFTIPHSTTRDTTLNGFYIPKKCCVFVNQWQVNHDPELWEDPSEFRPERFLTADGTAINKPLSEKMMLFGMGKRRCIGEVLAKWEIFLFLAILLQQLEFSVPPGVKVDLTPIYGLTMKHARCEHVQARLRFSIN
In short: (§2)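 Human liver microsomes with probe substrate and an NADPH-regenerating system in 0.1 M potassium phosphate pH 7.4 at 37 °C, run in duplicate. Inhibitor at 0–20 μM (0–2.5 μM for one compound), eight concentrations. Reactions were stopped with acetonitrile/formic acid containing isotope-labelled internal standard, and metabolite area ratios were compared with and without inhibitor. IC50 was taken by linear interpolation between bracketing concentrations.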

CYP1A2 = CYP1A2 (Homo sapiens, UniProt P05177); experiment: as §1; assay type: ADME; details: probe tacrin; in short: as §2

inhibition (INH) (Cytochrome P450 1A2) [%]	Compound	inhibition at 20 µM (CYP1A2) [%]
> 10	Cc1cc(CNC(=O)c2cc(C(=O)NCc3ccc(F)c(C)c3)ncn2)ccc1F	
	COC(=O)c1ccc(CSc2nc3c(c(=O)[nH]2)CCC3)cc1	29
